Hits are enriched below; roughly 1.2% of the tested compounds scored in any of these assays.
HKDC1 inh: HKDC1 hexokinase inhibitors, primary screen, biochemical, fluorescence, uHTS | recombinant HKDC1, G6PDH/diaphorase resazurin coupled fluorescence | Q2TB90 | inhibition, % at 20 µM | AID 493160, 2011 | 340,000 compounds, 0.16% hits;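 active = inhibition above about 35% when tested at 20 µM, limit read from the data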;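 also: plate controls were DMSO wells with enzyme for no effect and DMSO wells lacking enzyme for full effect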
Target sequence (Q2TB90 whole entry, looked up): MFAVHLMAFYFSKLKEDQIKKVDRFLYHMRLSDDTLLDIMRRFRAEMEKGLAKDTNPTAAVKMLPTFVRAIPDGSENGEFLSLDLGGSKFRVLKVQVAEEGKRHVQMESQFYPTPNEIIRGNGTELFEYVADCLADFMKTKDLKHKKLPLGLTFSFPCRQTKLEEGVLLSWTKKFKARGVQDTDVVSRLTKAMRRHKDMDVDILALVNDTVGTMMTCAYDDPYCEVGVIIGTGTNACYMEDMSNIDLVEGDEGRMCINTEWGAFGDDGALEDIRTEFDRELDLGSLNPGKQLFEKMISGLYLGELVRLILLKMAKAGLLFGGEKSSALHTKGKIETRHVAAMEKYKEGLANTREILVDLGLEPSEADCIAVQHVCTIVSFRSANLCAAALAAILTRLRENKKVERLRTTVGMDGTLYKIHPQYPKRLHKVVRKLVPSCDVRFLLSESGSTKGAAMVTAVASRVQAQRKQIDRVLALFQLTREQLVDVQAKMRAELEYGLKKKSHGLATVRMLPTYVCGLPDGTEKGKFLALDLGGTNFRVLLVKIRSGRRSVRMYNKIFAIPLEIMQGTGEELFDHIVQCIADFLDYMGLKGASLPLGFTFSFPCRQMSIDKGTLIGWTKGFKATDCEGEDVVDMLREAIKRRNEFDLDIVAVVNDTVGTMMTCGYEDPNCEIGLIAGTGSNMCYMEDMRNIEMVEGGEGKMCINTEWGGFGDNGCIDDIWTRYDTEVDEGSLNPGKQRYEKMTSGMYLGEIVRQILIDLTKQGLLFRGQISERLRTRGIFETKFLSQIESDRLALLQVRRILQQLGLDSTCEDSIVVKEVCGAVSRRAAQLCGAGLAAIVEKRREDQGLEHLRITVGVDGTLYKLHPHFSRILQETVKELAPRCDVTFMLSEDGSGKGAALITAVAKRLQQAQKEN
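Test system: HK5 enzyme. Quantity: 5 µg/mL HK5 final. Reagent: glucose and ATP substrates. Schedule: 90 min reaction incubation at room temperature, dark. Technique: resazurin-to-resorufin fluorescence via G6PDH and diaphorase coupling, 525/613 nm. Control set: DMSO wells with and without enzyme mix.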
PfG6PD inh: PfG6PD enzyme inhibitors, primary screen, biochemical, fluorescence intensity, uHTS; glucose-6-phosphate dehydrogenase-6-phosphogluconolactonase (Plasmodium falciparum 3D7); PfGluPho enzyme, NADPH resazurin-diaphorase fluorescence; inhibition, % at 20 µM; 350,000 compounds, 0.78% hits; AID 504690, 2011;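 active = inhibition reaching at least a set limit at 20 µM in the primary screen, cut at about 59% in these data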;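 also: 0% = DMSO wells with substrate and 100% = DMSO wells lacking glucose-6-phosphate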
Diaph act CS: compounds boosting diaphorase resazurin reduction – biochemical, uHTS, resorufin fluorescence, counter-screen for diaphorase-coupled primary assays, primary screen | Diaphorase/resazurin coupled assay, 16 min; stronger effect = higher value; 1 = vehicle wells, 0 = NADH-free wells | activation factor at 20 µM | 190,000 compounds, 0.005% hits;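 active = diaphorase activity raised at least twofold by the compound at 20 µM; inactive = activation factor below 2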
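Assay system: Purified diaphorase enzyme from Clostridium kluyveri | Amount: Enzyme 0.07 U/mL final | Dosing: Compound 20 µM once, DMSO 1% | Timing: 16 min reaction at room temperature | Detection: Fluorescence, excitation 544 nm and emission 590 nm | Evaluation: Higher resorufin formation from activation or reduction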
Diaph inh CS: diaphorase inhibitors and chemical oxidizers, primary screen, counter-screen for diaphorase-coupled primary assays, biochemical, uHTS, resorufin fluorescence | inhibition, % at 20 µM | 190,000 compounds, 0.69% hits | AID 1217, 2008 | diaphorase resazurin-to-resorufin fluorescence, NADH, 16 min; bacterial (C. kluyveri) enzyme, not human;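 active = primary screen inhibition at 20 µM above a set limit, cut at about 50% in these data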;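 also: plate controls were DMSO with full reaction for no effect and wells lacking NADH for full effect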
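Assay system: diaphorase enzyme from Clostridium kluyveri; Input: enzyme working solution with 0.14 U/mL diaphorase; Timing: 16 min at room temperature; Technique: resorufin fluorescence, excitation 544 nm, emission 590 nm; Benchmarks: positive control minus NADH, DMSO neutral control.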
G6PDH CS: L. mesenteroides G6PDH inhibitors, counter-screen for G6PDH-coupled screening assays, biochemical, Leuconostoc mesenteroides enzyme; glucose-6-phosphate dehydrogenase [Leuconostoc mesenteroides]; Purified L. mesenteroides G6PDH, diaphorase/resazurin coupled fluorescence, 45 min; inhibition, % at 5 µM; 200,000 compounds, 0.12% hits; AID 1020, 2008; in the data active = inhibition above about 50%
PfG6PD confirm: PfG6PD inhibitors, hit retest, confirmation, biochemical, fluorescence intensity, single concentration; shares compounds with PfG6PD inh; recombinant PfGluPho, NADPH-diaphorase-resazurin fluorescence; inhibition, % at 20 µM; 2,400 compounds, 34% hits; AID 504753, 2011;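 active = inhibition of at least 50% at 20 µM in any single replicate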;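 also: 0% = DMSO with substrate and 100% = DMSO lacking glucose-6-phosphate substrate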
Diaph ctr 10uM: diaphorase inhibitors and chemical oxidizers, confirmation, counter-screen for P. falciparum G6PD inhibitor project, biochemical, fluorescence intensity, 10 µM NADPH; shares compounds with PfG6PD inh; diaphorase-coupled resazurin reduction, NADPH 10 uM; AID 504862, 2011; 820 compounds, 39% hits; inhibition, % at 20 µM;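 active = average inhibition reaching 50% or more with the compound at 20 µM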;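 also: resorufin red fluorescence formed as diaphorase reduces resazurin using NADPH; 0% = DMSO with enzyme and 100% = DMSO without enzyme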
Diaph ctr 30uM: diaphorase inhibitors and chemical oxidizers, confirmation, counter-screen for P. falciparum G6PD inhibitor project, biochemical, fluorescence intensity, 30 µM NADPH. 820 compounds, 29% hits. inhibition, % at 20 µM. Diaphorase/resazurin coupled assay, resorufin fluorescence. shares compounds with PfG6PD inh;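 active = inhibition averaging 50% or more, tested at 20 µM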;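 also: 0% = DMSO with enzyme and 100% = DMSO wells lacking diaphorase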
Numbers without * were called inactive; x = no result given.

SMILES	HKDC1 inh	PfG6PD inh	Diaph act CS	Diaph inh CS	G6PDH CS	PfG6PD confirm	others
CC(C)n1c(=S)[nH]c2c1c(=O)[nH]c(=O)n2C	-4	67*	0.8	23	3	33
Cn1cc(S(=O)(=O)CC(=O)Nc2ccc(Br)cc2)c2ccccc21	2	87*	0.8	17	10	39
CCCCCCn1c(SCC(C)C)nc2c1c(=O)[nH]c(=O)n2C	-4	-6	0.9	7	11	x
CC(=O)NC(CCS(C)(=O)=O)C(=O)Nc1cc(Cl)ccc1Cl (configuration not stated)	-6	-12	0.8	22	13	x
Cc1c(C(=O)N(Cc2ccccc2Cl)C2CCS(=O)(=O)C2)oc2ccccc12 (configuration not stated)	2	96*	x	x	x	57*	Diaph ctr 10uM=59*;Diaph ctr 30uM=46
O=C(O)CCNS(=O)(=O)c1ccc2ccccc2c1	-7	-8	0.9	5	-1	x
O=C(c1ccccc1)c1ccccc1C(=O)N1CCOCC1	-2	2	0.9	6	4	x
Cc1ccc(S(=O)(=O)N2CCN(C(=O)CNC(=O)c3ccc(Cl)cc3)CC2)cc1	-1	-25	x	x	x	x
CCOC(=O)c1c(CSc2ccccc2)n(C)c2cc(Br)c(OC)c(O)c12	-2	7	x	x	x	x
CN(C(=O)c1ccccc1)C(=O)c1ccccc1	x	-8	x	x	x	x
CCc1c(C(=O)Nc2ccccc2)c(C)[nH]c(=S)c1C#N	6	59*	0.8	15	0	54*	Diaph ctr 10uM=-29;Diaph ctr 30uM=-20
COc1cc(/C=C2\OC(=O)c3c(OC)cccc32)ccc1O	8	74*	0.9	8	3	14
COC(=O)c1sc2nc(-c3ccco3)ccc2c1N	6	76*	0.7	35	0	-4
Cc1cc(C)c(C#N)c(SCc2[nH]nc3c2C(c2ccc(F)cc2)C(C#N)=C(N)O3)n1 (configuration not stated)	7	19	0.5	46	-5	x
C[C@@H]1CN([C@H](C)CO)S(=O)(=O)c2ccc(-c3ccc(C(=O)N(C)C)cc3)cc2O[C@H]1CN(C)C(=O)Cc1ccccn1	x	16	x	x	x	x
